“Also recorded” adds a separate entry of the source.
Assays:
D924N-CFTR = D924N-CFTR (Homo sapiens, UniProt P13569, D924N); assay: Inside-out patch-clamp of CFTR currents in transfected CHO cells; assay type: cell-based; details: 200 nM VX-770, 2 mM ATP, mean
Procedure, shortened: (§1)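 CFTR construct and GFP plasmid cotransfected into CHO cells, held at 27°C for 2–6 d. Inside-out patches at room temperature, −30 mV, NMDG-Cl solutions at pH 7.4. Channels preactivated with 25 IU PKA plus 2 mM MgATP, then test compound (max 40 µM) applied in 2 mM ATP. ATP-subtracted steady-state currents normalized to the 3 µM response in the same patch. Hill fit with base 0 and maximum 1; EC50 ± SD of fit; 3–7 patches per point.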

WT-CFTR [1] = molecular target: T1, WT-CFTR (Homo sapiens, UniProt P13569); assay: as above; assay type: cell-based; details: mean
Procedure, shortened: as §1

F304Y-mCFTR = F304Y-mCFTR (Mus musculus, UniProt P26361, F304Y); assay: as above; assay type: cell-based
Procedure, shortened: as §1

F236A-CFTR = F236A-CFTR (Homo sapiens, UniProt P13569, F236A); assay: as above; assay type: cell-based; details: 200 nM VX-770, mean
Procedure, shortened: as §1

N1138L/G551D-CFTR = N1138L/G551D-CFTR (Homo sapiens, UniProt P13569, G551D/N1138L); assay: as above; assay type: cell-based; details: mean
Procedure, shortened: as §1

G551D-CFTR = G551D-CFTR (Homo sapiens, UniProt P13569, G551D); assay: as above; assay type: cell-based
Procedure, shortened: as §1

S1141K/G551D-CFTR = S1141K/G551D-CFTR (Homo sapiens, UniProt P13569, G551D/S1141K); assay: as above; assay type: cell-based; details: mean
Procedure, shortened: as §1

S182A-CFTR = S182A-CFTR (Homo sapiens, UniProt P13569, S182A); assay: as above; assay type: cell-based; details: 200 nM VX-770, mean
Procedure, shortened: as §1

S263A-CFTR = S263A-CFTR (Homo sapiens, UniProt P13569, S263A); assay: as above; assay type: cell-based; details: 200 nM VX-770, mean
Procedure, shortened: as §1

WT-CFTR [2] = molecular target: T1, WT-CFTR; details: ref Jih and Hwang, 2013; cited from earlier work
F229A-CFTR = F229A-CFTR (Homo sapiens, UniProt P13569, F229A); assay: Inside-out patch-clamp of CFTR currents in transfected CHO cells; assay type: cell-based; details: 200 nM VX-770, mean
Procedure, shortened: as §1

Y304A-CFTR = Y304A-CFTR (Homo sapiens, UniProt P13569, Y304A); assay: Inside-out patch-clamp of CFTR currents in transfected CHO cells; assay type: cell-based; details: 200 nM VX-770, mean
Procedure, shortened: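 Relaxation assay: PKA-preactivated channels in 2 mM ATP at −30 mV exposed to test compound through a fast three-barrel perfusion system (dead time ∼30 ms). Current decay after sudden removal of 3 µM compound fitted with a single exponential to give relaxation time constant τ.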

WT-mCFTR = WT-mCFTR (Mus musculus, UniProt P26361); assay: Inside-out patch-clamp of CFTR currents in transfected CHO cells; assay type: cell-based; details: 200 nM VX-770, 2 mM ATP
Procedure, shortened: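 Mouse CFTR expressed in CHO cells; inside-out patches. Phosphorylated channels opened by 2 mM ATP before the potentiator was applied (one potentiator at 200 nM). 5 µM CFTRinh-172 added at the end of each recording for baseline.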

F312A-CFTR = F312A-CFTR (Homo sapiens, UniProt P13569, F312A); assay: Inside-out patch-clamp of CFTR currents in transfected CHO cells; assay type: cell-based; details: 200 nM VX-770, 30 µM ATP, mean
F312A-CFTR, sequence (P13569 whole entry F312A): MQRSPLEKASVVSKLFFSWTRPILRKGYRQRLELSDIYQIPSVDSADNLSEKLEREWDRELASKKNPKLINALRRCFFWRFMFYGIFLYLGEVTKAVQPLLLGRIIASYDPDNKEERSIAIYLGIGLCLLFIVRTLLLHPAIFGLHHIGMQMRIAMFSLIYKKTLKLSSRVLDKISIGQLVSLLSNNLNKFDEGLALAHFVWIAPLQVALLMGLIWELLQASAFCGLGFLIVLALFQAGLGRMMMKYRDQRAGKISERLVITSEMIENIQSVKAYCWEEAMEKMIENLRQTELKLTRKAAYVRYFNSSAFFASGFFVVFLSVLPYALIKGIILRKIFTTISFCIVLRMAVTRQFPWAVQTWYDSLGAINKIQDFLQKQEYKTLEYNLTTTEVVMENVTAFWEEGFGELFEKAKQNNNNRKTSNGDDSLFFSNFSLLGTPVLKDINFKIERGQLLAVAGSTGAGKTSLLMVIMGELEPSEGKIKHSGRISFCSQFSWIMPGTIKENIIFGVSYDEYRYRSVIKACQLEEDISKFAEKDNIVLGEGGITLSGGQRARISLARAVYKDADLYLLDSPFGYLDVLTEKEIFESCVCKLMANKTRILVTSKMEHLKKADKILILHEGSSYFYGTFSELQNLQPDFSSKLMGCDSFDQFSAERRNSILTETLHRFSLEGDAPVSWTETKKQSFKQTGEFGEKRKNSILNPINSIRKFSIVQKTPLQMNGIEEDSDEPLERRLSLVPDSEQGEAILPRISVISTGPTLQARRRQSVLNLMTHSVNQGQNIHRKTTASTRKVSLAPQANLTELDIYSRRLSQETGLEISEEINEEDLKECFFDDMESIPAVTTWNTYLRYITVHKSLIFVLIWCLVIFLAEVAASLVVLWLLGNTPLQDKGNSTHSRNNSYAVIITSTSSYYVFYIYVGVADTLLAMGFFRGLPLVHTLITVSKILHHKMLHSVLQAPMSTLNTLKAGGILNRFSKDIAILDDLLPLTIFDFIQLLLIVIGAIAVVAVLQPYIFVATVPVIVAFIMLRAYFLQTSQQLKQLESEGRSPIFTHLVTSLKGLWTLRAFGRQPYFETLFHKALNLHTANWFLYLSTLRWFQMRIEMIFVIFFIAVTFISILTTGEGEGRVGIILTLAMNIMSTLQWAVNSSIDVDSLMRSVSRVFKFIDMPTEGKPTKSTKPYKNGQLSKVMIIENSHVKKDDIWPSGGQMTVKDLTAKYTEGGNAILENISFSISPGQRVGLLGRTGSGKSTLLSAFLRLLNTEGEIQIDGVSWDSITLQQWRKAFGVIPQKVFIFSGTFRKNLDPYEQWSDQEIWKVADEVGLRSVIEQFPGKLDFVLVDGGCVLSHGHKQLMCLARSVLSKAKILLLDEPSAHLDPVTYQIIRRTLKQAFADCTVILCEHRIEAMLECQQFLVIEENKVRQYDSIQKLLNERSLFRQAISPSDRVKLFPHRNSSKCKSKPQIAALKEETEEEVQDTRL

T1 sequence (P13569 whole entry): as the sequence (P13569 whole entry F312A) above, with A312F counted along it
S1141K/G551D-CFTR, sequence (P13569 whole entry G551D/S1141K): as the sequence (P13569 whole entry F312A) above, with A312F, G551D, S1141K counted along it
F229A-CFTR, sequence (P13569 whole entry F229A): as the sequence (P13569 whole entry F312A) above, with F229A, A312F counted along it
Y304A-CFTR, sequence (P13569 whole entry Y304A, the tested form may be a part): as the sequence (P13569 whole entry F312A) above, with Y304A, A312F counted along it
D924N-CFTR, sequence (P13569 whole entry D924N): as the sequence (P13569 whole entry F312A) above, with A312F, D924N counted along it
F304Y-mCFTR, sequence (P26361 whole entry F304Y): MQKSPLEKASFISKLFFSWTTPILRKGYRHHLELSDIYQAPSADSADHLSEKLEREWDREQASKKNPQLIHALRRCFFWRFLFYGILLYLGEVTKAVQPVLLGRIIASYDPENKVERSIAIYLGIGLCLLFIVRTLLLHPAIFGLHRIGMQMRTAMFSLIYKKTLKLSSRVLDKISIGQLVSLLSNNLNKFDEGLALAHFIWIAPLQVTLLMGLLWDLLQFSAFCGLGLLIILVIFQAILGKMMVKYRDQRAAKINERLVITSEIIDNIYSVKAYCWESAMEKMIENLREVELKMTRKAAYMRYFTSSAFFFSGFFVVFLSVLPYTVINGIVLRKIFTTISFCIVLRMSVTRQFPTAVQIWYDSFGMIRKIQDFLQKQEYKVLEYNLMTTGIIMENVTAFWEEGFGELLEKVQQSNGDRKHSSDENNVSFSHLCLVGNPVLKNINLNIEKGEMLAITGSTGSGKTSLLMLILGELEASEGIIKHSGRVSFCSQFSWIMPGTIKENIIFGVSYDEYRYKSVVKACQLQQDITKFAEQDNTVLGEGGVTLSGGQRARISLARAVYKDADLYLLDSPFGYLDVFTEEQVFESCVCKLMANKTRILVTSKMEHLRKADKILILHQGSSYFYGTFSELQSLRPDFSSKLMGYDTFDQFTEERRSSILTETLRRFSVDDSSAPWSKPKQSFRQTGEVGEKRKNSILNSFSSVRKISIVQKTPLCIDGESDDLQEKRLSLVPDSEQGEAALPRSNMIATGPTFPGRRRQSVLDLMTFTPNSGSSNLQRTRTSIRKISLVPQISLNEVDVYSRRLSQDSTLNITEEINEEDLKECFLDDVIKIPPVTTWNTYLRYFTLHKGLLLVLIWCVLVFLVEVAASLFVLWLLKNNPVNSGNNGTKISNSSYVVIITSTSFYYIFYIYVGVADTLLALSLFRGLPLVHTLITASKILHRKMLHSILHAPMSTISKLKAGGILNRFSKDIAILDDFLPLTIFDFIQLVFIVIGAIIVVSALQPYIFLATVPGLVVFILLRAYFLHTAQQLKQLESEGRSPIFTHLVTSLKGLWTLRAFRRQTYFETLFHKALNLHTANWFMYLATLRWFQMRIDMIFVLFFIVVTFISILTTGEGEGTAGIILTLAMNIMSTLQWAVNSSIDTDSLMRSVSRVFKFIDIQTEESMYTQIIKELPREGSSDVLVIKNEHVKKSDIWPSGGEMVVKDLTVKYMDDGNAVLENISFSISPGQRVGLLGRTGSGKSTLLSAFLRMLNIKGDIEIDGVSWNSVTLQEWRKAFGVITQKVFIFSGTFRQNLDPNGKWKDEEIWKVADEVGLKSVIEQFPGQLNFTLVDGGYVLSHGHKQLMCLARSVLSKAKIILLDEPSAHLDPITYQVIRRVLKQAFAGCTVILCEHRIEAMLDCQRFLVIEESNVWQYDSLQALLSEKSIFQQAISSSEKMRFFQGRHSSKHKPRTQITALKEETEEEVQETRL
G551D-CFTR, sequence (P13569 whole entry G551D): as the sequence (P13569 whole entry F312A) above, with A312F, G551D counted along it
F236A-CFTR, sequence (P13569 whole entry F236A): as the sequence (P13569 whole entry F312A) above, with F236A, A312F counted along it
S182A-CFTR, sequence (P13569 whole entry S182A): as the sequence (P13569 whole entry F312A) above, with S182A, A312F counted along it
N1138L/G551D-CFTR, sequence (P13569 whole entry G551D/N1138L): as the sequence (P13569 whole entry F312A) above, with A312F, G551D, N1138L counted along it
S263A-CFTR, sequence (P13569 whole entry S263A): as the sequence (P13569 whole entry F312A) above, with S263A, A312F counted along it
WT-mCFTR, sequence (P26361 whole entry): as the sequence (P26361 whole entry F304Y) above, with Y304F counted along it

## CC(C)(C)c1cc(C(C)(C)C)c(NC(=O)c2c[nH]c3ccccc3c2=O)cc1O [VX-770, N-(2,4-di-tert-butyl-5-hydroxyphenyl)-4-oxo-1,4-dihydroquinoline-3-carboxamide]
D924N-CFTR
  τoff (VX-770): 115 ± 7 s
  τon (VX-770): 78 ± 18 s
WT-CFTR [1]; current decay on removal of 200 nM VX-770, 2 mM ATP
  τoff (VX-770): 361 ± 39 s
WT-CFTR [1]; current rise on application of 200 nM VX-770, 2 mM ATP
  τon (VX-770): 6.7 ± 1.2 s
F304Y-mCFTR
  Potentiation of currents by VX-770: restores the potentiating effects; also recorded: Restoring the effect
F236A-CFTR
  τoff (VX-770): 173 ± 45 s
  τon (VX-770): 19 ± 8 s
N1138L/G551D-CFTR
  τoff (VX-770): 268 ± 25 s
  τon (VX-770): 18 ± 5 s
G551D-CFTR; current decay on removal of VX-770, mean
  τoff (VX-770): 68 ± 14 s
G551D-CFTR; current rise on application of VX-770, mean
  τon (VX-770): 5.9 ± 2.4 s
S1141K/G551D-CFTR
  τoff (VX-770): 221 ± 50 s
  τon (VX-770): 14 ± 6 s
S182A-CFTR
  τoff (VX-770): 343 ± 96 s
  τon (VX-770): 8.2 ± 1.5 s
S263A-CFTR
  τoff (VX-770): 288 ± 68 s
  τon (VX-770): 6.1 ± 1.5 s
WT-CFTR [2]
  Saturating concentration for VX-770: 200 nM
F229A-CFTR
  τoff (VX-770): 338 ± 49 s
  τon (VX-770): 6.2 ± 1.3 s
Y304A-CFTR
  τoff (VX-770): 18 ± 6 s
  τon (VX-770): 49 ± 11 s
WT-mCFTR
  Potentiation of currents by VX-770: fails to potentiate
F312A-CFTR
  τoff (VX-770): 38 ± 5 s
  τon (VX-770): 15 ± 1 s
